Experimental data published in PMC11564230 (Clinical Drug Investigation, 2024).

Assays:
[1] = Safety in the clinical study; assay type: in vivo, human; details: for AEs of severity Mild, % / AEs of severity Moderate, % / AEs of severity Severe, % / AEs with outcome Recovered/resolved, % / AEs with outcome Recovering/resolving, % / AEs with relationship to study product Possible, % / AEs with relationship to study product Probable, % / AEs with relationship to study product Unlikely, % / Decreased appetite, % / Gastrointestinal disorders (SOC), % / General disorders and administration site conditions (SOC), % / Headache, % / Metabolism and nutrition disorders (SOC), % / Nausea, % / Nervous system disorders (SOC), % / Serious AEs, % / Vomiting, % / Treatment emergent AEs, %: percent of individuals; for Overall tolerability in the clinical study: T2DM
In short: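 Adverse events and hypoglycaemia recorded continuously; treatment-emergent if from dosing to 35 days post-dose. Hypoglycaemia was BG-confirmed (BG < 2.8 mmol/L, i.e. PG < 3.1 mmol/L) or severe (needing assistance). Antibody samples taken pre-dose and at days 14, 28 and 35; validated assays. Anti-icodec-positive samples tested for human insulin cross-reactivity. Descriptive statistics.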

[2] = Clinical single-dose pharmacokinetics of semaglutide in plasma; assay type: in vivo, human; details: T2DM, single s.c. dose 0.5 mg semaglutide
In short: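 Same crossover design in T2DM adults: single s.c. dose of 1 mg/mL (243 nmol/mL) product, 6–9 week washout. EDTA plasma drawn pre-dose to 840 h (35 days), kept on ice 10 min, spun 1500g 10 min 4 °C, stored −20 °C. Measured by validated LC-MS/MS. Log-transformed Cmax analysed by linear normal model with treatment, period and participant as fixed effects.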

[3] = insulin-naïve T2DM, phase 3 ONWARDS 1 and 3; cited from earlier work
[4] = Clinical single-dose pharmacokinetics of insulin icodec in serum; assay type: in vivo, human; details: T2DM, single s.c. dose 175 U icodec
In short: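 T2DM adults (18–64 y, metformin ± one OAD, 80–120 kg, HbA1c 6.0–8.5%) in a randomised, double-blind, three-period crossover. Single s.c. dose of 700 U/mL product; washout 6–9 weeks. Serum sampled pre-dose to 840 h, clotted 30 min at RT, spun 1500g 10 min 4 °C, stored −20 °C; validated LOCI. Log Cmax fitted by linear model (treatment, period, participant fixed); tmax descriptive.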

[5] = number of events, treatment emergent

With `CC[C@H](C)[C@H](NC(=O)[C@H](Cc1ccccc1)NC(=O)[C@H](CCC(=O)O)NC(=O)[C@H](CCCCNC(=O)COCCOCCNC(=O)COCCOCCNC(=O)CC[C@H](NC(=O)CCCCCCCCCCCCCCCCC(=O)O)C(=O)O)NC(=O)[C@H](C)NC(=O)[C@H](C)NC(=O)[C@H](CCC(N)=O)NC(=O)CNC(=O)[C@H](CCC(=O)O)NC(=O)[C@H](CC(C)C)NC(=O)[C@H](Cc1ccc(O)cc1)NC(=O)[C@H](CO)NC(=O)[C@H](CO)NC(=O)[C@@H](NC(=O)[C@H](CC(=O)O)NC(=O)[C@H](CO)NC(=O)[C@@H](NC(=O)[C@H](Cc1ccccc1)NC(=O)[C@@H](NC(=O)CNC(=O)[C@H](CCC(=O)O)NC(=O)C(C)(C)NC(=O)[C@@H](N)Cc1cnc[nH]1)[C@@H](C)O)[C@@H](C)O)C(C)C)C(=O)N[C@@H](C)C(=O)N[C@@H](Cc1c[nH]c2ccccc12)C(=O)N[C@@H](CC(C)C)C(=O)N[C@H](C(=O)N[C@@H](CCCNC(=N)N)C(=O)NCC(=O)N[C@@H](CCCNC(=N)N)C(=O)NCC(=O)O)C(C)C` [Semaglutide, semaglutide] the “Participants positive for anti-semaglutide antibodies” value ([1]; assessed following IcoSema administration) was “No participants were positive”, the “AEs of severity Mild, %” value ([1]; treatment emergent) was “(57.1) %” and the “AEs of severity Moderate, %” value ([1]; treatment emergent) was “(17.9) %”. The “AEs of severity Severe, %” value ([1]; treatment emergent) was “(0.0) %”, the “AEs with outcome Recovered/resolved, %” value ([1]; treatment emergent) was “(60.7) %” and the “AEs with outcome Recovering/resolving, %” value ([1]; treatment emergent) was “(0.0) %”. The “AEs with relationship to study product Possible, %” value ([1]; treatment emergent) was “(28.6) %”, the “AEs with relationship to study product Probable, %” value ([1]; treatment emergent) was “(42.9) %” and the “AEs with relationship to study product Unlikely, %” value ([1]; treatment emergent) was “(21.4) %”. The “Decreased appetite, %” value ([1]; treatment emergent) was “(17.9) %”, the “Gastrointestinal disorders (SOC), %” value ([1]; treatment emergent) was “(42.9) %” and the “General disorders and administration site conditions (SOC), %” value ([1]; treatment emergent) was “(14.3) %”. The “Headache, %” value ([1]; treatment emergent) was “(7.1) %”, the “Metabolism and nutrition disorders (SOC), %” value ([1]; treatment emergent) was “(21.4) %” and the “Nausea, %” value ([1]; treatment emergent) was “(21.4) %”. The “Nervous system disorders (SOC), %” value ([1]; treatment emergent) was “(17.9) %”, the “Serious AEs, %” value ([1]; treatment emergent) was “(0.0) %” and the “Vomiting, %” value ([1]; treatment emergent) was “(7.1) %”. For the same compound, the “Treatment emergent AEs, %” value ([1]; until 35 days after dosing) was “(60.7) %”, the “Overall tolerability in the clinical study” value ([1]; single s.c. dose) was “well-tolerated” and the “Maximum concentration after single dose (Cmax,SD,Semaglutide), LS mean” value ([2]; plasma, LS mean, N 30/28) was 8 nM. The “Median time to maximum semaglutide concentration after single dose (tmax,SD,Semaglutide)” value ([2]; median) was 84 h.

For insulin degludec, the “Rate of clinically significant or severe hypoglycaemia” value [3] is given as < 1 episode per patient-year of exposure.

For insulin icodec, the “Maximum concentration after single dose (Cmax,SD,Icodec), LS mean” value ([4]; serum, LS mean, N 30/28) was 95 nM, the “Median time to maximum icodec concentration after single dose (tmax,SD,Icodec)” value ([4]; median) was 24 h and the “Treatment-emergent BG confirmed hypoglycaemic episodes” value ([1]; BG < 2.8 mmol/L, PG < 3.1 mmol/L, single s.c. dose, until 35 days after dose) was “three”. The “Participants positive for anti-icodec antibodies at least once during the study” value ([1]; assessed following IcoSema and icodec administration) was 13 participants, the “AEs of severity Mild, E” value [1, 5] was 23 and the “AEs of severity Moderate, E” value [1, 5] was 6. The “AEs of severity Severe, E” value [1, 5] was 1, the “AEs with outcome Recovered/resolved, E” value [1, 5] was 30 and the “AEs with outcome Recovering/resolving, E” value [1, 5] was 0. For the same compound, the “AEs with relationship to study product Possible, E” value [1, 5] was 14, the “AEs with relationship to study product Probable, E” value [1, 5] was 4 and the “AEs with relationship to study product Unlikely, E” value [1, 5] was 12. The “Decreased appetite, E” value [1, 5] was 3, the “Gastrointestinal disorders (SOC), E” value [1, 5] was 5 and the “General disorders and administration site conditions (SOC), E” value [1, 5] was 2. For the same compound, the “Headache, E” value [1, 5] was 5, the “Metabolism and nutrition disorders (SOC), E” value [1, 5] was 3 and the “Nausea, E” value [1, 5] was 0. For the same compound, the “Nervous system disorders (SOC), E” value [1, 5] was 5, the “Serious AEs, E” value [1, 5] was 1 and the “Vomiting, E” value [1, 5] was 0. The “Treatment emergent AEs, E” value ([1]; number of events, until 35 days after dosing) was 30, the “Participants positive for anti-icodec antibodies cross-reacting to human insulin at least once” value ([1]; of the anti-icodec antibody positive participants) was 12 participants and the “AEs of severity Mild, %” value ([1]; treatment emergent) was “(42.9) %”. For the same compound, the “AEs of severity Moderate, %” value ([1]; treatment emergent) was “(17.9) %”, the “AEs of severity Severe, %” value ([1]; treatment emergent) was “(3.6) %” and the “AEs with outcome Recovered/resolved, %” value ([1]; treatment emergent) was “(53.6) %”. For the same compound, the “AEs with outcome Recovering/resolving, %” value ([1]; treatment emergent) was “(0.0) %”, the “AEs with relationship to study product Possible, %” value ([1]; treatment emergent) was “(28.6) %” and the “AEs with relationship to study product Probable, %” value ([1]; treatment emergent) was “(10.7) %”. For the same compound, the “AEs with relationship to study product Unlikely, %” value ([1]; treatment emergent) was “(32.1) %”, the “Decreased appetite, %” value ([1]; treatment emergent) was “(10.7) %” and the “Gastrointestinal disorders (SOC), %” value ([1]; treatment emergent) was “(14.3) %”. The “General disorders and administration site conditions (SOC), %” value ([1]; treatment emergent) was “(7.1) %”, the “Headache, %” value ([1]; treatment emergent) was “(14.3) %” and the “Metabolism and nutrition disorders (SOC), %” value ([1]; treatment emergent) was “(10.7) %”. The “Nausea, %” value ([1]; treatment emergent) was “(0.0) %”, the “Nervous system disorders (SOC), %” value ([1]; treatment emergent) was “(14.3) %” and the “Serious AEs, %” value ([1]; treatment emergent) was “(3.6) %”. The “Vomiting, %” value ([1]; treatment emergent) was “(0.0) %”, the “Treatment emergent AEs, %” value ([1]; until 35 days after dosing) was “(53.6) %” and the “Overall tolerability in the clinical study” value ([1]; single s.c. dose) was “well-tolerated”. The “Rate of clinically significant or severe hypoglycaemia” value [3] was < 1 episode per patient-year of exposure.
